For one data set, the species on record is Bos taurus. The experiment in a line: Binding affinity to calf thymus duplex DNA by fluorescence spectroscopic method.
In data set [1] the test system is H9c2. Description: Dark toxicity against rat H9c2 cells at 5 uM measured after 20 mins by spectrophotometric method. The settings on record: h9c2, 20 min. The data set is classed as cell-based. In outline: (§1)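 Human fibroblasts or rat H9c2 cardiomyocytes kept 20 min at room temperature in PBS, either in the dark or irradiated at λexc 400 nm, 7 mW/cm2, with or without 5 μM test agent. Cytotoxicity measured in triplicate; means ± SD, n = 3.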

The test system of data set [2] is M14. The experiment in a line: Dark toxicity in human M14 cells assessed as increase in LDH release at 5 uM measured after 20 mins by spectrophotometric method. It counts as cell-based. Particulars: m14, 20 min. A digest of the protocol: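 Cells (M14 melanoma, human fibroblasts or rat H9c2 cardiomyocytes) kept 20 min at room temperature in PBS in the dark, with 5 μM compound, given alone or with equimolar 5 μM doxorubicin. Cytotoxicity read as extracellular LDH release. Triplicate measurements, n = 3.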
A general note: LDH in the medium is a marker of cell lysis.

Data set [3] concerns M14. The experiment in a line: Cytotoxicity against 7 mW/cm'2 irradiated human M14 cells assessed as increase in LDH release at 5 uM measured after 20 mins by spectrophotometric method. The data set is classed as functional, cell-based. In outline: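 Cells (M14 melanoma, human fibroblasts or rat H9c2 cardiomyocytes) kept 20 min at room temperature in PBS under 400 nm light (7 mW/cm2), alone or with 5 μM compound, given alone or with equimolar 5 μM doxorubicin. Damage read as extracellular LDH release. Triplicate measurements, n = 3.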

The subject of data set [4] is Fibroblast. The experiment in a line: Dark toxicity against human fibroblasts at 5 uM measured after 20 mins by spectrophotometric method. The data set is classed as cell-based. A digest of the protocol:
as §1

Data set [5] deals with M14. The experiment in a line: Dark toxicity in human M14 cells assessed as increase in nitrite levels at 5 uM measured after 20 mins by Griess reagent based spectrophotometric method. It counts as cell-based. Particulars: m14, 20 min. (The Griess reaction detects nitrite, a stable product of nitric oxide.)
Data set [6] concerns H9c2. Description: Cytotoxicity against 7 mW/cm'2 irradiated rat H9c2 cells at 5 uM measured after 20 mins by spectrophotometric method. The data set is classed as cell-based. Particulars: h9c2, 20 min. In outline: as §1
Data set [7] concerns Fibroblast. The experiment in a line: Cytotoxicity against 7 mW/cm'2 irradiated human fibroblasts at 5 uM measured after 20 mins by spectrophotometric method. It counts as cell-based. In outline: as §1

Here are results for one compound from ChEMBL document CHEMBL4000256, “Light-Regulated NO Release as a Novel Strategy To Overcome Doxorubicin Multidrug Resistance” (ACS Med Chem Lett, 2017).

Calls of active or inactive are those of the source. The calls are words filed in the database; no cut-off is given here.

In the case of `COc1cccc2c1C(=O)c1c(O)c3c(c(O)c1C2=O)C[C@@](O)(C(=O)CO)C[C@@H]3O[C@H]1C[C@H](N)[C@H](O)[C@H](C)O1.Cl` [DOXORUBICIN HYDROCHLORIDE], the K in the data set filed under Bos taurus worked out at 630000 M⁻¹. Also, the Activity entry in the data set on H9c2 [1] is given as “Toxic”; in the data set with M14 [2], “Non-Toxic”; with Fibroblast [4] it was “Toxic”; in the data set on M14 [5] it was “Non-Toxic”; with H9c2 [6], “Toxic”; with Fibroblast [7], “Toxic”. In addition, the outcome in the data set with M14 [3] was inactive.
